# Only some compounds are listed: those with a hit (about 2.2% of all), similar ones and a draw of the others.
# ROMK mod: modulators of human ROMK potassium channel | P48048 | B-score at 10 µM | AID 1918 | 130,000 tested, 2% active | Tet-inducible ROMK, thallium flux fluorescence; actives lie on both sides;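 active = signal ratio slope over the read window, or its plate-corrected B-score, at least 3 SD from the plate mean, either direction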;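 note: B-score of the F/F0 ratio slope over 7 to 12 s after thallium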
# Target sequence (P48048 whole entry, looked up): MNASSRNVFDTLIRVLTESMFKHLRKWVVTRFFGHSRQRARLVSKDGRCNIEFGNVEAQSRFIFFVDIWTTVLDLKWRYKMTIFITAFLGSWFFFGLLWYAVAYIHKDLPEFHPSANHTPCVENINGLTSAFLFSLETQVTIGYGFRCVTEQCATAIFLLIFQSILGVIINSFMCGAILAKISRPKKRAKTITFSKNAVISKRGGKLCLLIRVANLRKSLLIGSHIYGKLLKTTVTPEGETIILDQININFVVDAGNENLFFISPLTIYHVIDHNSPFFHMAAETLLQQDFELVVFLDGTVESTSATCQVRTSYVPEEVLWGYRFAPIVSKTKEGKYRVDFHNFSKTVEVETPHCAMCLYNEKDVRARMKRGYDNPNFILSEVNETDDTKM
# Diaphorase inh: diaphorase inhibition or chemical oxidation counter-screen; diaphorase resazurin-to-resorufin fluorescence, NADH, 16 min; bacterial (C. kluyveri) enzyme, not human; inhibition, % at 20 µM; 190,000 tested, 0.69% active; AID 1217;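 active = primary screen inhibition at 20 µM above a set limit, cut at about 50% in these data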;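 note: plate controls were DMSO with full reaction for no effect and wells lacking NADH for full effect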
#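 Benchmarks: positive control wells lacking NADH, neutral wells with DMSO only. System: bacterial diaphorase enzyme (C. kluyveri). Input: 0.14 U/mL diaphorase, enzyme working solution. Detection: resorufin fluorescence, excitation 544 nm, emission 590 nm. Times: 16-min room-temperature incubation before reading.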
# PMI act hi M6P: activators of human phosphomannose isomerase at near-saturating mannose 6-phosphate; activation factor at 20 µM; coupled PMI enzyme assay, resazurin fluorescence, 20 min; hits give high values; 1 = untreated enzyme, 0 = substrate-free blank; P34949; 190,000 tested, 0.34% active;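 active = activation factor of 2 or more at 20 µM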
#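 Test system: human phosphomannose isomerase with PGI, G6PDH, diaphorase coupling enzymes / Doses: 20 µM compound, 1% DMSO / Times: enzyme reaction with compound 20 min at room temperature / Measured by: Diaphorase-driven resazurin-to-resorufin fluorescence, excitation 544, emission 590 nm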
# Diaph act CS: activates diaphorase or chemically reduces, flagging diaphorase assay artifacts | activation factor at 20 µM | AID 1229 | 190,000 tested, 0.005% active | Diaphorase/resazurin coupled assay, resorufin fluorescence, 16 min; hits give high values; 1 = vehicle wells, 0 = NADH-free wells;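 active = diaphorase activity raised at least twofold by the compound at 20 µM; inactive = activation factor below 2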
#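 System – purified diaphorase enzyme from Clostridium kluyveri · Input – enzyme 0.07 U/mL final · Also added – final NADH 0.114 mM, resazurin 0.1 mM · Measured by – fluorescence of resorufin, 544 nm excitation, 590 nm emission · Timing – 16 min enzyme reaction, ambient temperature · Measure – resorufin increase flagging diaphorase activators or reducers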
# G6PDH counter: L. mesenteroides G6PDH inhibition counter-screen; Purified L. mesenteroides G6PDH, diaphorase/resazurin coupled fluorescence, 45 min; inhibition, % at 5 µM; 200,000 tested, 0.12% active; in the data active = inhibition above about 50%
# PMI act: activators of human phosphomannose isomerase; P34949; purified human PMI, coupled resazurin fluorescence, 20 min; hits give high values; 1 = vehicle control, 0 substrate-free wells; activation factor at 20 µM; 190,000 tested, 0.005% active; AID 1214;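 active = activation factor of 2 or more at 20 µM, relative to plate controls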
# ROMK retest: human ROMK channel modulation, retest confirmation; normalized thallium flux (F/F0 slope) at 10 µM; ROMK thallium flux, fluorescence ratio; hits give low values; shares compounds with ROMK mod; 3,000 tested, 54% active;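 active = Flux at 10 µM at least 3 SD below or above vehicle control mean in one or both replicates; inconclusive = no clear call, values can overlap the other calls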
# An asterisk follows results filed as active; ? = inconclusive; / = not tested or not shown.
SMILES,ROMK mod,Diaphorase inh,PMI act hi M6P,Diaph act CS,G6PDH counter,PMI act,ROMK retest
COc1ccc(N(CC(=O)Nc2ccccc2F)S(=O)(=O)c2ccc(C)c([N+](=O)[O-])c2)cc1,0.2,2,1,1,11,1,/
O=[N+]([O-])c1ccc2c(c1)nc1n2CCCCC1,-1.3,10,1,0.9,5,1,/
O=C(NCCN1C(=O)CSC1=O)C1CC(=O)N(c2ccccc2)C1 (centres undefined),0.91*,20,0.9,0.8,0,0.9,0.081
O=C(/C=C/c1ccccc1Cl)c1cccnc1,-7.4*,11,0.9,0.9,4,0.9,0.044*
COc1cc(C(=O)N/N=C/c2cc([N+](=O)[O-])cs2)cc(OC)c1OC,4.1*,8,0.9,0.9,-1,1,0.088
O=C(/C=C/c1ccc(Cl)cc1)c1cccnc1,-8.1*,12,1,0.9,2,1,0.043*
CCc1cc2c(SCC(=O)NC(=O)c3cccn3C)ncnc2s1,-2.3,21,0.8,0.8,2,1,/
Cc1cc(C)c2[nH]c(=O)c(C(c3nnnn3C(C)(C)C)N(Cc3ccco3)CC3CCCO3)cc2c1 (centres undefined),-3.3*,-6,1.3,1.1,7,1.2,0.058*
O=C(NCc1cccnc1)/C(=C\c1ccc(-c2ccc(Cl)c(Cl)c2)o1)S(=O)(=O)c1ccccc1,-5.1*,9,1,0.9,-14,0.9,0.056*
Cc1cc2[nH]cnc2c([N+](=O)[O-])c1C,-0.53,25,0.7,0.7,15,0.8,/
CC1CCCC(C(=O)O)N1C(=O)CCS (centres undefined),2.2*,2,1.1,1,2,1.1,?
CCC(C)NC(=O)CSc1nc2c(sc3ccccc32)c(=O)n1CCCN1CCOCC1 (centres undefined),2.6*,12,1,0.9,14,0.9,0.076
CN(CC(=O)NCCc1ccc(S(N)(=O)=O)cc1)c1ccccc1,0.12,10,1,0.9,2,1.1,/
NC(=O)C1CCN(CC(=O)Nc2cccnc2Cl)CC1,0.07,-1,1,1,11,1,/
CS(=O)(=O)N1CCC(C(=O)NCc2ccccc2)CC1,0.96,5,0.9,0.9,-1,1,/
O=C(Cc1ccc(Br)c2ccccc12)N/N=C/c1ccccn1,-0.41,13,1.1,0.9,-4,1,/
O=[N+]([O-])c1ccc2c(c1)nc1n2CCN(C2CCCCC2)C1,-5.9*,27,1.8,0.7,3,1.5,0.053*
O=S(=O)(Nc1nc2c(s1)CCCC2)c1ccc(Br)cc1,-3.2*,20,0.9,0.8,1,0.9,0.076
COCCN1C(=O)/C(=C/c2ccc(N3CCCC3)cc2C)SC1=S,/,30,0.8,0.7,12,0.8,/
CN(C)CCN1C(=O)C(O)=C(C(=O)c2ccco2)C1c1ccccc1F (centres undefined),/,15,1.1,0.9,-6,0.9,0.076
Cc1cc(C2(c3ccc(O)c(C)c3)OC(=O)c3ccccc32)ccc1O,-1.2,36,0.7,0.6,5,0.8,0.073
CCCS(=O)(=O)c1c(S(=O)(=O)CCC)c2ccc(C(N)=O)cn2c1C(=O)c1ccc(OC)cc1,-2.7,19,0.9,0.8,23,0.8,0.061*
CC(C)(C)c1ccc(S(=O)(=O)N(CCCN2CCOCC2)Cc2cccs2)cc1,-3.5*,13,1.1,0.9,5,1,0.052*
NC(=NC(=O)c1ccccc1)N1N=CCC1c1ccccc1 (centres undefined),0.15,0,0.9,1,-3,1,/
Cc1ccccc1C(=O)NNC(=O)c1ccc(Br)cc1,/,3,1.1,1,4,1.1,/
SMILES,ROMK mod,Diaphorase inh,PMI act hi M6P,Diaph act CS,G6PDH counter,PMI act,ROMK retest
Cc1c(C(N)=O)sc2ncn(CC(=O)NCCc3ccccc3)c(=O)c12,0.061,7,1.1,0.9,5,1.1,/
CC1CCC(C(C)C)C(OC(=O)Cn2c(-c3ccc(Br)cc3)[n+](C)c3ccccc32)C1 (centres undefined),-6.8*,1,1,1,-12,1.1,0.044*
CC(C(=O)NC1CCCC1)N1CCN(Cc2ccccc2)CC1 (centres undefined),-0.45,-8,1,1.1,8,1.1,/
COc1ccc(Br)cc1/C=N/Nc1cccc(C(=O)O)c1,/,18,1.8,0.8,-12,1.4,/
COc1ccc(CN(C)C2CCCCC2)c(C)c1C,-4*,1,1.1,1,8,1.1,0.068*
CCCCCCCCCCCCOC(=O)C[N+](C)(C)C,-3.8*,/,/,/,/,/,0.048*
CCC(C(=O)NCc1ccco1)N(C(=O)CNS(=O)(=O)c1ccc(C)cc1)c1ccccc1OC (centres undefined),0.79,11,1,0.9,2,1.1,/
N#CC1=C(N)N(c2ccccc2)C(c2cccc([N+](=O)[O-])c2)C1(C#N)C#N (centres undefined),/,17,0.9,0.8,1,1,0.037*
Cc1cc(N2CCN(c3nc4ccccc4s3)CC2)n2ncnc2n1,/,18,0.9,0.8,-2,1,0.064*
CC(=O)c1ccc(S(=O)(=O)N2CCN(c3ccccc3F)CC2)cc1,-0.54,4,0.9,1,6,1,/
NNC(=O)C(=O)Nc1ccc(Cl)c(Cl)c1,-12*,/,/,/,/,/,0.076
O=C1C=C(NCc2ccc(Cl)cc2)CC(c2ccco2)C1 (centres undefined),0.91,23,0.9,0.8,0,1,/
O=C(COC(=O)c1ccc(Cl)nc1)Nc1ccc2c(c1)OCO2,0.15,6,1,0.9,1,1,/
CCOC(=O)N1CCC(n2c(SCC(=O)NCCC3=CCCCC3)nc3ccccc3c2=O)CC1,-7*,6,1,0.9,0,0.9,?
COc1ccc(NC(=O)c2cc3cccc(OC)c3oc2=Nc2ccc(C(=O)O)cc2)cc1OC,-4.4*,78*,0.9,0.2,-2,0.9,0.054*
CCSc1oc(-c2ccco2)nc1S(=O)(=O)c1ccc(F)cc1,/,22,1.6,0.8,-23,1.2,/
COc1ccc(/C=C/C(=O)Nc2cccc(C(C)=O)c2)cc1,1.4*,4,1,1,-5,1,?
Cc1nn(C)cc1CN(C)S(=O)(=O)c1cccc([N+](=O)[O-])c1,-0.98,12,0.9,0.9,4,0.9,/

# Compound activity deposited in PubChem BioAssay by several laboratories.
